The list is not random: actives were taken first. Their share in the collection is about 1.8%.
TDP2 inh – blocks human TDP2 phosphodiesterase activity; recombinant TDP2, T5PNP hydrolysis, p-nitrophenol absorbance 415 nm; 370,000 compounds, 0.34% hits; inhibition, % at 12.8 µM;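 active means inhibition above the mean of all tested compounds plus 3 SD, set per campaign, cut at about 25% in these data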;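 further: 0% = DMSO with enzyme and 100% = buffer with substrate but no TDP2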
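Read-out basis: percent inhibition. System: recombinant human TDP2. Buffer or medium: Mg2+-containing Tris-HCl buffer, pH 7.5. Repeats: single replicate. Timing: reaction 2 h, 37 °C. Benchmarks: high control without enzyme, low control DMSO plus TDP2. Probe or stimulus: 5 mM T5PNP. Doses: 12.8 µM only. Measured by: epi absorbance of p-nitrophenol freed from T5PNP by hydrolysis.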
PAD4 FP inh – blocks human protein arginine deiminase 4 | AID 485272 | Q9UM07 | inhibition, % at 6.36 µM | 330,000 compounds, 0.41% hits | recombinant PAD4, RCA probe fluorescence polarization;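 active means percent inhibition above a cutoff equal to the mean of all tested compounds plus 3 SD, cut at about 15% in these data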;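 further: 0% = PAD4 with RCA probe and DMSO and 100% = probe without PAD4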
Target sequence (Q9UM07 whole entry, looked up): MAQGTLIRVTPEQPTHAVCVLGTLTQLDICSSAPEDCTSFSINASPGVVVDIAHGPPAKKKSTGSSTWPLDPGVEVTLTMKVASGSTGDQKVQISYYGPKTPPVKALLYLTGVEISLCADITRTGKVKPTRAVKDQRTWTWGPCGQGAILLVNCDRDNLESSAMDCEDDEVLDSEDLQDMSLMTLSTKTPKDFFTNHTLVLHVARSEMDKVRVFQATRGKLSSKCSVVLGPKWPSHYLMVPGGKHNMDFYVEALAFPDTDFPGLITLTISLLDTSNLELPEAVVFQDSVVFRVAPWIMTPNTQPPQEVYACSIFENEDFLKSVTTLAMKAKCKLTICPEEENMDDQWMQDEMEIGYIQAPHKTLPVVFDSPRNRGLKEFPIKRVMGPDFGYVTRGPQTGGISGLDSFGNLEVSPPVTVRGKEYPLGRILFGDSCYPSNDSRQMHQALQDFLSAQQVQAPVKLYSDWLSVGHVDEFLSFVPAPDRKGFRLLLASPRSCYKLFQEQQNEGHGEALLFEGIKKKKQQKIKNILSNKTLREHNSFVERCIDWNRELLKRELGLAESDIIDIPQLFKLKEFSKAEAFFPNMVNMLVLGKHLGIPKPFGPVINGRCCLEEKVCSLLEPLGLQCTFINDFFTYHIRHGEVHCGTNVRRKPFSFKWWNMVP
Fh CTSL1 inh – blocks F. hepatica cathepsin L1 in PFM18AAP counter-screen; inhibition, % at 5.96 µM; recombinant F. hepatica cathepsin L1, Z-Leu-Arg-MCA fluorescence; 300,000 compounds, 0.49% hits;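 active means inhibition above the mean of all tested compounds plus 3 SD, set per screening campaign, cut at about 17% in these data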;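 further: 0% = plate median of test compound wells and 100% = 1 µM Z-Phe-Ala-diazomethylketone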
GSTO1 inh – blocks human GSTO1 in RBBP9 counter-screen; P78417; recombinant GSTO1, activity-based probe fluorescence polarization; inhibition, % at 5.96 µM; 300,000 compounds, 1.1% hits; AID 1974;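 active means inhibition above the campaign mean inhibition plus 3 SD, cut at about 35% in these data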;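 further: 0% = GSTO1-1 with DMSO and 100% = wells lacking GSTO1-1 enzyme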
Apaf-1 inh – inhibitors of human Apaf-1 apoptosome. O14727. reconstituted apoptosome caspase-3 activity, DEVD-Rh110 fluorescence. inhibition, % at 20 µM. 330,000 compounds, 0.71% hits. AID 489030; active means inhibition of at least 40% at 20 µM;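 further: plate controls were DMSO wells for no effect and DEVD-CHO caspase inhibitor wells for full effect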
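Material: reconstituted apoptosome with Apaf-1, cytochrome c, caspase-9, procaspase-3, dATP; medium: pH 7.5 Hepes buffer with CHAPS, BSA, DTT; also added: cytochrome c and DEVD-Rh110 substrate; timing: 30 min plus 50 min, RT; signal: Rh110 fluorescence intensity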
TDP2 confirm – human TDP2 inhibition, confirmation; recombinant human TDP2, absorbance read-out; 1,100 compounds, 22% hits; inhibition, % at 12.8 µM; shares compounds with TDP2 inh; in the data active means inhibition above about 25%;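 further: 0% = vehicle with enzyme and 100% = no enzyme buffer only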
Active calls of the source: *; . = no result shown.

SMILES | TDP2 inh | PAD4 FP inh | Fh CTSL1 inh | GSTO1 inh | Apaf-1 inh | TDP2 confirm
COc1ccc(COC(=O)c2cccc(S(=O)(=O)N3CCN(C(C)=O)CC3)c2)cc1F | 25* | -2 | 0 | -8 | 8 | 7
COc1ccc(CNC(=O)c2ccc(CS(=O)(=O)c3ccccc3C)o2)cc1 | 26* | -1 | -5 | 2 | 7 | 5
CCOC(=O)c1c(S(=O)(=O)NCC(=O)Nc2ccccc2F)c(C)n(C)c1C | 25* | -2 | 3 | 1 | 7 | 7
COc1ccc2c(c1)CN1CN(CC(C)C)S(=O)(=O)CC21 (stereo not given) | 13 | . | . | . | . | .
Cc1[nH]n(-c2ccccc2)c(=O)c1C=NCc1ccncc1 | 27* | -2 | -5 | -8 | -4 | 3
CCC(C)N(C(=O)CSc1nnc(-c2cccnc2)n1C1CCCCC1)C(C)CC (stereo not given) | 7 | . | . | . | . | .
CCCCn1c(NC(=O)c2ccccc2)c(C#N)c2nc3ccccc3nc21 | 84* | . | . | . | . | 85*
COCCn1cnc2c1c(=O)n(CC(=O)OCC#N)c(=O)n2Cc1ccccc1 | -16 | -6 | -2 | -1 | -7 | .
Cc1ccc(C(=O)OCc2nnc(-c3ccccc3)o2)s1 | 16 | 1 | -3 | -6 | 8 | .
CCN(Cc1ccc2c(c1)OCO2)C(=O)CSc1ncnc2sccc12 | -5 | 1 | . | . | 7 | .
C=CCNC(=S)NC(=O)c1ccc(C)c(Br)c1 | -14 | 1 | 2 | 0 | -5 | .
COc1ccc(OC)c(CN2C(=O)CCCC2(C)c2nnnn2C2CCCC2)c1 (stereo not given) | -2 | . | . | . | . | .
c1ccc(-c2c[nH]c3cccc(-c4cc5ccccc5o4)c23)cc1 | -1 | . | . | . | . | .
C/C(=N/NS(=O)(=O)c1ccc(Br)cc1)c1c[nH]c2ccccc12 | 25* | -4 | -1 | 0 | 4 | 6
CN(C(=O)c1cccs1)c1ccccc1C(=O)O | 42* | -3 | -1 | -5 | 0 | 5
O=C(NCCc1ccccc1)OCc1cn(Cc2ccccc2Cl)nn1 | 6 | . | . | . | . | .
O=C(Nc1c(-c2ccc3c(c2)OCO3)[nH][nH]c1=O)c1ccccc1 | 68* | . | . | . | . | 71*
O=C1NC(=S)S/C1=C\C=C\c1ccc([N+](=O)[O-])o1 | 30* | . | . | . | . | 1
COCc1cn(-c2ccc3c(c2)[C@]2(CC(=O)N(C)C2c2ccccc2)C(=O)N3CC(C)C)nn1 (stereo not given in full) | 1 | . | . | . | . | .
Nc1ccc(NC(=S)Nc2ccccc2)cc1 | 32* | . | . | . | . | 1
Cc1ccc(NC(=O)OC2CC3CC2[C@H]2CCCCN2[C@H]3C)cc1 (stereo not given in full) | 1 | . | . | . | . | .
COc1ccccc1N1CCN(S(=O)(=O)c2ccc3c(c2)n(C)c(=O)c(=O)n3C)CC1 | -4 | . | . | . | . | .
COC(=O)c1cccc(-n2nnnc2SCC(=O)Nc2nc3c(s2)CCCC3)c1 | 48* | -2 | -4 | -1 | 21 | -2
CCOC(=O)Nc1ccc2c(c1)[C@]1(CC(=O)N(CC(C)C)C1c1ccccc1)C(=O)N2C (stereo not given in full) | -2 | . | . | . | . | .
C=CCN1[C@H](CC(C)C)COc2cc(F)ccc2S1(=O)=O | -2 | . | . | . | . | .
SMILES | TDP2 inh | PAD4 FP inh | Fh CTSL1 inh | GSTO1 inh | Apaf-1 inh | TDP2 confirm
O=C(CN1CCCCCC1)Nc1ccc([N+](=O)[O-])cc1Cl | -11 | 4 | 3 | 4 | 10 | .
Nn1c(SCC(=O)Nc2ccc(OCc3ccccc3)cc2)nnc1-c1cc(-c2ccc(F)cc2)n[nH]1 | 1 | . | . | . | . | .
Cc1ccc(NC(=O)Cc2nnc(SCC(=O)Nc3nncs3)n2C)c(C)c1 | 29* | -1 | 2 | -7 | -5 | 2
CCCCC(Sc1nc(N)c(NC(=O)c2ccco2)c(=O)[nH]1)C(=O)O (stereo not given) | 26* | -5 | -1 | 12 | 0 | 2
CCOc1ccc(CCNC(=O)C2CC(=O)N(CCc3ccc(OC)c(OC)c3)C2)cc1OCC (stereo not given) | 25* | 2 | -3 | -14 | -7 | 2
O=C1CCCC2=C1C(c1ccc(Br)cc1)c1c([nH]c(=S)[nH]c1=O)N2 (stereo not given) | 7 | -9 | 0 | -2 | 0 | .
COc1cc(CCC(=O)Nc2nccs2)cc(OC)c1OC | 29* | 4 | -4 | -4 | -2 | -5
Cc1[nH]c2ccccc2c1C(=O)CN1C(=O)C(=O)N(C2CCCC2)C1=O | 26* | -2 | 1 | 2 | 15 | 4
CCOc1ccc(CCNC(=O)c2cc3sccc3n2Cc2ccccc2)cc1OCC | 9 | . | . | . | . | .
